Laboratory results reported in PubChem BioAssay.
Calls of active or inactive are those of the source.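 Rule for the calls, unless noted: active = viability at or under a set limit in both replicates, limit being median viability minus 3 SD (cut at about 48% in these data, passing the limit was not always enough); inconclusive = at or under the limit in just one replicate; inactive = at or above the limit in both replicates.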

Experiments:
[1] = reducers of endogenous Her2 protein level, primary screen, SKBR3 breast tumor cells, AlphaScreen, ATP viability (AID 461;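 active = Her2 level under about 52% in both replicate screens, with viability over 70% of control, limit read from the data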;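 for Her2 level: lower value means less Her2 protein in the cells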;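 for viability: percent of carrier control wells set as 100% viability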); conditions: 18-24 h, measured here: SKBR3 viability, ATP luminescence, at 10 µM
[2] = target: Receptor tyrosine-protein kinase erbB-2 (Homo sapiens) (UniProt P04626); test: as above; conditions: 18-24 h, at 10 µM, stronger effect = lower value
Receptor tyrosine-protein kinase erbB-2 (Homo sapiens), sequence (P04626 whole entry, looked up): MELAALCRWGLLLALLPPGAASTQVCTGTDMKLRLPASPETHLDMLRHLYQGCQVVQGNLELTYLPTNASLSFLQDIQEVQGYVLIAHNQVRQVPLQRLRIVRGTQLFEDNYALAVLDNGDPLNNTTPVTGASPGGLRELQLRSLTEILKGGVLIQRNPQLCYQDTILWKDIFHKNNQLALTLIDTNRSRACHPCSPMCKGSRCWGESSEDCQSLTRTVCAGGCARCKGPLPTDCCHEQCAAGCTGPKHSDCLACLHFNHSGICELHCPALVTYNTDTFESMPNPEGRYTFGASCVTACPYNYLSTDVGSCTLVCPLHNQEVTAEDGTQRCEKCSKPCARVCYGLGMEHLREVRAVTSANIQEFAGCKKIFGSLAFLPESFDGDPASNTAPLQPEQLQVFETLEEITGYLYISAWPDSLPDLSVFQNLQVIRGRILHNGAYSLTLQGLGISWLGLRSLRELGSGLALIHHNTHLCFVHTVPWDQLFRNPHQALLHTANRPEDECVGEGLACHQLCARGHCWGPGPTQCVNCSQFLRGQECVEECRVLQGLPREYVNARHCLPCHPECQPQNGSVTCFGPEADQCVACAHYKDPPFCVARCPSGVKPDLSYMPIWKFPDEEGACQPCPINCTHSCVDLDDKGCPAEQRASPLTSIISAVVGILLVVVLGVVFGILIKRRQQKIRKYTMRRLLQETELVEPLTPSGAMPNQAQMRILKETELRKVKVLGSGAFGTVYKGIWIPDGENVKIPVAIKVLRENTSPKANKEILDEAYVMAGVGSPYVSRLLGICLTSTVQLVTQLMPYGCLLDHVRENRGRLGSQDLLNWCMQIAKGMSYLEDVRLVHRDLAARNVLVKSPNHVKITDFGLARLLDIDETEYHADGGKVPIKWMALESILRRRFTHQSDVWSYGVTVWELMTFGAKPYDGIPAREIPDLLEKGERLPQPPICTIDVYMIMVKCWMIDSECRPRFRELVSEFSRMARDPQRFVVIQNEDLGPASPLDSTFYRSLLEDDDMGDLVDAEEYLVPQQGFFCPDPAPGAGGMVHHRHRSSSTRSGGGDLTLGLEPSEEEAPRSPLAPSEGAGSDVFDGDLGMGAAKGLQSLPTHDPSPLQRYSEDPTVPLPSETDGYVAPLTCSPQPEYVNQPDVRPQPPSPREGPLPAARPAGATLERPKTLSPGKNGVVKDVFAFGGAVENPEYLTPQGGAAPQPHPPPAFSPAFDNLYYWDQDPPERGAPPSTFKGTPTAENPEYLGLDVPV

[3] = SK-BR-3 cell growth inhibitors, pilot screen, 24 h, human (AID 572;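 active = viability at or below 10% of carrier control in both of two separate runs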;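 note: compound exposure lasted between 18 and 24 h rather than exactly 24 h; 100% = carrier-treated control wells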); conditions: SK-BR-3 viability, CellTiter-Glo luminescence, at 10 µM, stronger effect = lower value
[4] = HUVEC growth inhibition – cell-based, human, primary screen (AID 575;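 active = viability at or below 30% in both replicate assays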;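 note: 100% = median of untreated cell wells with 0.1% DMSO on each plate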); conditions: HUVEC proliferation, CellTiter-Glo luminescence, 72 h; at 10 µM; stronger effect = lower value
Outline: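 Test system: primary human umbilical vein endothelial cells; medium: endothelial basal medium with 2% FBS plus growth supplements; dosing: 10 µM compound only; times: 72 h treatment at 37 °C; signal: CTG luminescence; read-out: % viability relative to median vehicle-well signal on each plate; control set: vehicle and MePR control wells; plate: 384-well, collagen-coated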

[5] = growth inhibitors of H69AR lung tumor, primary screen, human, duplicate replicates (AID 580); conditions: H69AR lung tumor cells viability, ATP luminescence, 72 h; at 10 µM; stronger effect = lower value;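 note: 100% = mean luminescence of untreated wells and 0% = no signal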
[6] = reversal of MRP1-mediated doxorubicin resistance, pilot screen, H69AR cells, doxorubicin co-treatment (AID 601;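 active = viability loss from added drug above about 55%, and viability with drug at most 40%, in both replicates, limit read from the data, passing the limit was not always enough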); conditions: CellTiter-Glo, 72 h, at 10 µM; for differential viability (reversal): stronger effect = higher value
[7] = 384-well plate pilot, post-Golgi transport modulator project, inhibition of yeast transport mutant growth (AID 636; in the data active = inhibition above about 31%); conditions: absorbance 615 nm, about 18 h, stronger effect = higher value
[8] = growth suppression of yeast trafficking mutant, preliminary HTS, modulators of trafficking downstream of Golgi apparatus project, 1536-format plate, OD 615 nm (AID 637; in the data active = inhibition above about 30%); conditions: yeast transport mutant growth, absorbance 615 nm, 18 h; stronger effect = higher value
[9] = H69AR cells + 2 uM doxorubicin, measured here: viability with 2 uM doxorubicin, stronger effect = lower value
[10] = H69AR cells, compound alone cytotoxicity

Compound	viability [1] [%]	Her2 level [2]	viability [3]	viability [4]	viability [5]	differential viability (reversal) ([6]; H69AR cells + 2 uM doxorubicin)	viability [6, 9] [%]	viability [6, 10] [%]	inhibition [7]	inhibition [8]
O=C(CSc1ncc(-c2ccc(F)cc2)[nH]1)N1CCCCC1	91	124% (inactive)	91% (inactive)	92.6% (inactive)	91.3% (inactive)	2.38% (inactive)	89	91.3	-2.95% (inactive)	0% (inactive)
Cc1cc2c(=O)n(Cc3ccco3)c(SCC(=O)NCc3ccco3)nc2s1	100	88% (inactive)	100% (inactive)	93.7% (inactive)	81.2% (inactive)	4.87% (inactive)	76.4	81.2	-4% (inactive)	1.9% (inactive)
Nc1nnn(Cc2ccccc2)n1	93.5	92% (inactive)	93.5% (inactive)	100% (inactive)	119% (inactive)	22.1% (inactive)	97.3	119	-5.21% (inactive)	-6.98% (inactive)
Cn1c(=O)cc(OCC(=O)NCCCN2CCN(c3cccc(Cl)c3)CC2)c2ccccc21	85.5	74.5% (inactive)	85.5% (inactive)	48.7% (inactive)	63.7% (inactive)	-1.39% (inactive)	65.1	63.7	-6.53% (inactive)	-2.62% (inactive)
COCCOc1nc2ccccc2nc1C	126	94% (inactive)	126% (inactive)	88.4% (inactive)	87.6% (inactive)	0.7% (inactive)	86.9	87.6	-3.55% (inactive)	4.19% (inactive)
COC(=O)C1(C)NC(c2ccco2)C2C(=O)N(c3ccc(C)cc3)C(=O)C21 (stereo not given)	106	95% (inactive)	106% (inactive)	96.6% (inactive)	91.5% (inactive)	-3% (inactive)	94.5	91.5	-5.27% (inactive)	-3.83% (inactive)
Cn1c(=O)[nH]c(=O)c2[nH]c(NCCCN3CCOCC3)nc21	93.5	85.5% (inactive)	93.5% (inactive)	92.1% (inactive)	101% (inactive)	16.1% (inactive)	85	101	-2.47% (inactive)	-0.79% (inactive)
Cc1cc(C(F)(F)F)nn1Cc1ccc(C(=O)NCc2ccco2)o1	97	105% (inactive)	97% (inactive)	95.3% (inactive)	89.9% (inactive)	0.38% (inactive)	89.5	89.9	-0.53% (inactive)	0.82% (inactive)
CC(=O)Nc1ccc(OCC(O)Cn2nc(C)nc2C)cc1 (stereo not given)	93	86.5% (inactive)	93% (inactive)	81.3% (inactive)	91% (inactive)	-5.46% (inactive)	96.5	91	-1.67% (inactive)	-4.83% (inactive)
COCCn1c(C)cc(C(=O)CSc2nc3ccccc3c(=O)[nH]2)c1C	88.5	67% (inactive)	88.5% (inactive)	64.6% (inactive)	80.9% (inactive)	-8.01% (inactive)	88.9	80.9	-5.47% (inactive)	-3.61% (inactive)
Cn1nc(C(=O)N2CCOCC2)c2ccccc2c1=O	93	114% (inactive)	93% (inactive)	88.9% (inactive)	89.3% (inactive)	5.89% (inactive)	83.4	89.3	-1.3% (inactive)	0.67% (inactive)
CCc1cccc2c(=O)c(C(=O)N3CCCCCC3)c[nH]c12	104	102% (inactive)	104% (inactive)	98.4% (inactive)	97.5% (inactive)	1.41% (inactive)	96.1	97.5	-2% (inactive)	-6.94% (inactive)
Cc1ccccc1CS(=O)(=O)Cc1ccc(C(=O)NCCCN2CCOCC2)o1	77	97% (inactive)	77% (inactive)	104% (inactive)	98.2% (inactive)	3.12% (inactive)	95.1	98.2	-0.39% (inactive)	-6.13% (inactive)
Cc1ccc2c(c1)CCCN2C(=O)Nc1ccc2c(c1)OCO2	95.5	79% (inactive)	95.5% (inactive)	84.8% (inactive)	89.5% (inactive)	0.28% (inactive)	89.2	89.5	-6.27% (inactive)	6.89% (inactive)
O=C(NCc1ccc2c(c1)OCO2)c1cc2n(n1)C(C(F)(F)F)CC(c1ccc3c(c1)OCO3)N2 (stereo not given)	98	82% (inactive)	98% (inactive)	73.8% (inactive)	84.2% (inactive)	9.51% (inactive)	74.7	84.2	-2.89% (inactive)	5% (inactive)
